Experiment [1] in a line: Antagonistic activity against rat NR1A/2A receptor, expressed in Xenopus oocytes. In kind it is functional, cell-based. Conditions: Oocyte. The method in brief:
(§1)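 Two-electrode voltage clamp at -70 mV in nominally Ca2+-free Ringer (NaCl 115, KCl 2, BaCl2 1.8, HEPES 5 mM, pH 7.4). Drugs are given by bath perfusion at 7–10 mL/min, with final DMSO 0.1–1%. Inhibition of NMDA responses is measured, and IC50 is fitted from partial 3–5 point concentration–inhibition curves with a free residual minimum. Mean ± SEM, n as reported.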

Experiment [2] addresses T1, Glutamate NMDA receptor; Grin1/Grin2b (Rattus norvegicus, UniProt P35439+Q00960). Description: Antagonistic activity against rat NR1A/2B receptor expressed in Xenopus oocytes. In kind it is functional, cell-based, Oocyte. Summed up:
(§2)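 Cloned NR1A/2B receptors in oocytes, recorded by two-electrode voltage clamp at -70 mV in nominally Ca2+-free Ringer (pH 7.4). Drugs are bath perfused, with final DMSO 0.1–1%. IC50 for inhibition of NMDA responses is fitted from partial 3–5 point curves, with the residual fractional response ('min') fixed at 0.15. Mean ± SEM.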

Experiment [3] addresses T1, Glutamate NMDA receptor; Grin1/Grin2b. Briefly: Antagonistic activity against rat N-methyl-D-aspartate glutamate receptor 1/2B expressed in Xenopus oocytes. In kind it is functional, cell-based, Oocyte. Summed up: as §2
The target of experiment [4] is T2, Adrenergic receptor alpha-1 (Rattus norvegicus, UniProt P15823+P23944+P43140).
T2 sequence (P15823 whole entry): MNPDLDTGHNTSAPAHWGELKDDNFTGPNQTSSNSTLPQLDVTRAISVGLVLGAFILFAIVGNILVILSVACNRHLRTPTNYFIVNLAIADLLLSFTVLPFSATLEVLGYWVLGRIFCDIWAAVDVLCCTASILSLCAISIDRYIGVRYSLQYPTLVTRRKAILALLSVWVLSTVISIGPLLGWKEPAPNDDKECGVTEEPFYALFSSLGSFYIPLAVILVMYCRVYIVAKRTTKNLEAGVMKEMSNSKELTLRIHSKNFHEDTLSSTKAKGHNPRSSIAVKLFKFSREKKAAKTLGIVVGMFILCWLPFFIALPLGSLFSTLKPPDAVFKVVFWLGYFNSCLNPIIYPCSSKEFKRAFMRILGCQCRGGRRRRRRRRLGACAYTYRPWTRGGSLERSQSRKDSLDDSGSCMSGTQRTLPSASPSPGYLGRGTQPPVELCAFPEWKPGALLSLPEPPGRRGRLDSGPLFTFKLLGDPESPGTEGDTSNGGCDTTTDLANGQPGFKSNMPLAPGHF
T2 sequence (P23944 whole entry): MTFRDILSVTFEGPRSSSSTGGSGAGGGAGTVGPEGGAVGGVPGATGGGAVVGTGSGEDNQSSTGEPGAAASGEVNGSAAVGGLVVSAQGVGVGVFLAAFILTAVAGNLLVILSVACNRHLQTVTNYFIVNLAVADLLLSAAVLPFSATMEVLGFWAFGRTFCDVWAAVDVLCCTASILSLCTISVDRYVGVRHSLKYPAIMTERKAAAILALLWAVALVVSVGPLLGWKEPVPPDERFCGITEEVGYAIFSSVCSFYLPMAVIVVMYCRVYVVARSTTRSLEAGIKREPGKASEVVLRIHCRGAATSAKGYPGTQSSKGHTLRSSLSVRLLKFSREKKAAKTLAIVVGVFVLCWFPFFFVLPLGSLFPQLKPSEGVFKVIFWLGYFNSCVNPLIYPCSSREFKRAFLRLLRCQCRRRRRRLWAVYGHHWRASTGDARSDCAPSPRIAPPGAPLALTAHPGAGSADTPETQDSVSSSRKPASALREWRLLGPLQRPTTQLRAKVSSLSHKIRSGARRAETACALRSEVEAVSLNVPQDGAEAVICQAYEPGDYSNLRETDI
T2 sequence (P43140 whole entry): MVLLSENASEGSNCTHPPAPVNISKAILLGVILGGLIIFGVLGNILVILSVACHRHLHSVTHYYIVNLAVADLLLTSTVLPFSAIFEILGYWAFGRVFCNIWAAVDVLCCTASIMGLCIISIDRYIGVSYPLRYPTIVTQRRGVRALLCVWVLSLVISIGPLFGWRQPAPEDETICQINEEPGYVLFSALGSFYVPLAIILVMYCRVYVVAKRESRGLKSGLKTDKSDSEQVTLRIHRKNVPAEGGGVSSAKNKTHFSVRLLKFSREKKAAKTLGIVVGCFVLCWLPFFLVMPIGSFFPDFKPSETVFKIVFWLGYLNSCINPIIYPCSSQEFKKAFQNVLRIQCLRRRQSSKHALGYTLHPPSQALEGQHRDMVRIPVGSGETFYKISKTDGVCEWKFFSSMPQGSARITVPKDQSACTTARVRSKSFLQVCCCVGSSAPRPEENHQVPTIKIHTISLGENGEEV
Briefly: The compound was tested for binding affinity against Alpha-1 adrenergic receptor from rat using [3H]prazosin as radioligand. In kind it is protein assay. Summed up:
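Rat cortical membranes (Sprague–Dawley, triple-washed; 200 μg protein) incubated with 0.8 nM [3H]prazosin in 140 mM NaCl/5 mM MgCl2/50 mM Tris-HCl pH 7.4, 60 min at room temperature. Nine concentrations in duplicate, 1% DMSO final. Nonspecific binding defined by 10 μM phentolamine.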

Experiment [5] has as its target Glutamate NMDA receptor; Grin1/Grin2a (Rattus norvegicus, UniProt P35439+Q00959). Briefly: Antagonistic activity against rat N-methyl-D-aspartate glutamate receptor 1/2A, expressed in Xenopus oocytes. In kind it is functional, cell-based, Oocyte. Summed up:
as §1

Experiment [6] concerns the target D(2) dopamine receptor (Rattus norvegicus, UniProt P61169). Description: Binding affinity against Dopamine receptor D2 from rat using [3H]raclopride as radioligand. Summed up:
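Washed Sprague–Dawley rat striatal membranes (200 μg protein) incubated with 3 nM [3H]raclopride in 120 mM NaCl/5 mM KCl/50 mM Tris-HCl pH 7.4, 60 min at room temperature. Nine concentrations in duplicate, 1% DMSO final. Nonspecific binding with 300 μM sulpiride.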

In experiment [7] the target is Glutamate NMDA receptor; Grin1/Grin2c (Rattus norvegicus, UniProt P35439+Q00961). Briefly: Antagonistic activity against rat N-methyl-D-aspartate glutamate receptor 1/2C expressed in Xenopus oocytes. In kind it is functional, cell-based, Oocyte. Summed up:
as §1

Structures are written as SMILES.

Experimental findings from ChEMBL document CHEMBL1132273, “Subtype-selective N-methyl-D-aspartate receptor antagonists: synthesis and biological evaluation of 1-(arylalkynyl)-4-benzylpiperidines” (J Med Chem, 1999) are described below.

T1 sequence (Q00960 whole entry, other chains not shown, the tested form may be a part): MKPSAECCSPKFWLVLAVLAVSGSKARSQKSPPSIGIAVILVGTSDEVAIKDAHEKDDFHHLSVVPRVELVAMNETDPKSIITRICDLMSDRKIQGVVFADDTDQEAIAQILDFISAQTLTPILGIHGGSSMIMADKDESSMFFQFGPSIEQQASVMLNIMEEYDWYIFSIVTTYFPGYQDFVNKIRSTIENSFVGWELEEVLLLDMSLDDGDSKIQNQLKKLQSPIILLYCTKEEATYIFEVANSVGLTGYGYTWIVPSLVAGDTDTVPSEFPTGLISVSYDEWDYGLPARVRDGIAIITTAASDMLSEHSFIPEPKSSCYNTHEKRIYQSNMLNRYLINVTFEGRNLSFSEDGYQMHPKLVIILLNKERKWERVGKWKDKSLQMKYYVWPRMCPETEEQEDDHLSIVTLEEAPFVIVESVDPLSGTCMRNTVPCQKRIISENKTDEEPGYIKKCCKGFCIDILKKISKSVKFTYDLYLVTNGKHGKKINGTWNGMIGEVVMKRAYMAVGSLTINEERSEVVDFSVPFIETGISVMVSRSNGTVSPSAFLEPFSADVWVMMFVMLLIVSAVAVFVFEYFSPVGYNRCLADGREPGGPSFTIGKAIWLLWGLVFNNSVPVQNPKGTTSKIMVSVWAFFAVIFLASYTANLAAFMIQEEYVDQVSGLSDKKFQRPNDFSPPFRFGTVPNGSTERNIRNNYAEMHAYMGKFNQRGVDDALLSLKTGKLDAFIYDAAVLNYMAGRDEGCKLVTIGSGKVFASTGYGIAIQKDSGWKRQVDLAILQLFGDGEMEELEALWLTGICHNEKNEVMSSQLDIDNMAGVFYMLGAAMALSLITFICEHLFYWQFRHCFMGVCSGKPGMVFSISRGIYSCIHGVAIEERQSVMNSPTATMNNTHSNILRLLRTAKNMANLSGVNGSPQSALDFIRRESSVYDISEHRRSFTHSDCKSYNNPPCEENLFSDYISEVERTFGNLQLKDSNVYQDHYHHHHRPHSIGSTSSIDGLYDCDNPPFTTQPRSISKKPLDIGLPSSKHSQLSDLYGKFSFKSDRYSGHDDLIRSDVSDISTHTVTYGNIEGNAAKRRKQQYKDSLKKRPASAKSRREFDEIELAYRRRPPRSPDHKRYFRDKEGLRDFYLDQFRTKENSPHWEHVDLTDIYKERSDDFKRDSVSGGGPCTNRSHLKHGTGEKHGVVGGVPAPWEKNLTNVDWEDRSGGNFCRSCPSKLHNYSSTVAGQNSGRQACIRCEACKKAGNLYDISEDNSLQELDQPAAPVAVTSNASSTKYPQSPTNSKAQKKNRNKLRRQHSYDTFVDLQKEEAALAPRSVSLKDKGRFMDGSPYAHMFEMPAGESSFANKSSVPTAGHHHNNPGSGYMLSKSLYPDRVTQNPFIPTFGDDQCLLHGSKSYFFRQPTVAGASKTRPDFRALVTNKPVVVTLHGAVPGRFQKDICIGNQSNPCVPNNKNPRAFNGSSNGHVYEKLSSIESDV
Glutamate NMDA receptor; Grin1/Grin2a, sequence (Q00959 whole entry, other chains not shown): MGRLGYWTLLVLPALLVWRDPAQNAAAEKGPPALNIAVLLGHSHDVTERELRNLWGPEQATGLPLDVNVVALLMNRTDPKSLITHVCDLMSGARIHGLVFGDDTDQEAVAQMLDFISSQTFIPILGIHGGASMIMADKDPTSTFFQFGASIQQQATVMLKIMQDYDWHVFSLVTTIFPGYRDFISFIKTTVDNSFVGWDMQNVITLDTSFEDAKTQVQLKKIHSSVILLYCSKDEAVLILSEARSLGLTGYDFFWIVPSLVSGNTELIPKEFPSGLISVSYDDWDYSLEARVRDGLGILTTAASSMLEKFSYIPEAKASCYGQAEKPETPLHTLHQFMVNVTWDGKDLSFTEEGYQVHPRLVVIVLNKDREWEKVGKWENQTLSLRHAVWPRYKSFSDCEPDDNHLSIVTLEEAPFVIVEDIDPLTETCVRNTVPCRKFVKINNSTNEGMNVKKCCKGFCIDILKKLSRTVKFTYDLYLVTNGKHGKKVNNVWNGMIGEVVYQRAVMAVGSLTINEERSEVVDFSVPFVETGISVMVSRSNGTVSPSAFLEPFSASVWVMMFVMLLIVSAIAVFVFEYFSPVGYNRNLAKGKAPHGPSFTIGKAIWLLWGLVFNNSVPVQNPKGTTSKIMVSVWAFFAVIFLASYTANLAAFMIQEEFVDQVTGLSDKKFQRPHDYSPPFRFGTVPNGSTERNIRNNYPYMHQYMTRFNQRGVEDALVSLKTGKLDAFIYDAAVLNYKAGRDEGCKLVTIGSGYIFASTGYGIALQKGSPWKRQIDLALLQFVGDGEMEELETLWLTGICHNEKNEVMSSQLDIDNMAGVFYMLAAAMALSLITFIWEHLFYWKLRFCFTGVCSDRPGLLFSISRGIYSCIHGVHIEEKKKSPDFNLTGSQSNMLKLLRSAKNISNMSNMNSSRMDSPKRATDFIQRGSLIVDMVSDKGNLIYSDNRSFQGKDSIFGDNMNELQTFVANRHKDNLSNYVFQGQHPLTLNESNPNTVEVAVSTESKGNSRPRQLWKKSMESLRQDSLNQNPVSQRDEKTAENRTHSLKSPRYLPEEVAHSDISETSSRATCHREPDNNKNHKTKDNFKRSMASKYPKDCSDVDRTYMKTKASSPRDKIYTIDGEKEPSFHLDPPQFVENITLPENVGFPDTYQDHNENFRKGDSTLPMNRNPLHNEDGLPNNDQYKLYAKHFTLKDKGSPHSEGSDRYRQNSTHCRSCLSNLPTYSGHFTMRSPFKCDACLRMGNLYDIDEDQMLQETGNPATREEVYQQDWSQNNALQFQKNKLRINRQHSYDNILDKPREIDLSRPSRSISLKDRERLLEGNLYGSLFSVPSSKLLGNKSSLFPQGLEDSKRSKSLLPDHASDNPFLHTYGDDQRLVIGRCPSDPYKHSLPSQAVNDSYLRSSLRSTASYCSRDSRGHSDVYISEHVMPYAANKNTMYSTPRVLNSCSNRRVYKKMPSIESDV
Glutamate NMDA receptor; Grin1/Grin2c, sequence (Q00961 whole entry, other chains not shown): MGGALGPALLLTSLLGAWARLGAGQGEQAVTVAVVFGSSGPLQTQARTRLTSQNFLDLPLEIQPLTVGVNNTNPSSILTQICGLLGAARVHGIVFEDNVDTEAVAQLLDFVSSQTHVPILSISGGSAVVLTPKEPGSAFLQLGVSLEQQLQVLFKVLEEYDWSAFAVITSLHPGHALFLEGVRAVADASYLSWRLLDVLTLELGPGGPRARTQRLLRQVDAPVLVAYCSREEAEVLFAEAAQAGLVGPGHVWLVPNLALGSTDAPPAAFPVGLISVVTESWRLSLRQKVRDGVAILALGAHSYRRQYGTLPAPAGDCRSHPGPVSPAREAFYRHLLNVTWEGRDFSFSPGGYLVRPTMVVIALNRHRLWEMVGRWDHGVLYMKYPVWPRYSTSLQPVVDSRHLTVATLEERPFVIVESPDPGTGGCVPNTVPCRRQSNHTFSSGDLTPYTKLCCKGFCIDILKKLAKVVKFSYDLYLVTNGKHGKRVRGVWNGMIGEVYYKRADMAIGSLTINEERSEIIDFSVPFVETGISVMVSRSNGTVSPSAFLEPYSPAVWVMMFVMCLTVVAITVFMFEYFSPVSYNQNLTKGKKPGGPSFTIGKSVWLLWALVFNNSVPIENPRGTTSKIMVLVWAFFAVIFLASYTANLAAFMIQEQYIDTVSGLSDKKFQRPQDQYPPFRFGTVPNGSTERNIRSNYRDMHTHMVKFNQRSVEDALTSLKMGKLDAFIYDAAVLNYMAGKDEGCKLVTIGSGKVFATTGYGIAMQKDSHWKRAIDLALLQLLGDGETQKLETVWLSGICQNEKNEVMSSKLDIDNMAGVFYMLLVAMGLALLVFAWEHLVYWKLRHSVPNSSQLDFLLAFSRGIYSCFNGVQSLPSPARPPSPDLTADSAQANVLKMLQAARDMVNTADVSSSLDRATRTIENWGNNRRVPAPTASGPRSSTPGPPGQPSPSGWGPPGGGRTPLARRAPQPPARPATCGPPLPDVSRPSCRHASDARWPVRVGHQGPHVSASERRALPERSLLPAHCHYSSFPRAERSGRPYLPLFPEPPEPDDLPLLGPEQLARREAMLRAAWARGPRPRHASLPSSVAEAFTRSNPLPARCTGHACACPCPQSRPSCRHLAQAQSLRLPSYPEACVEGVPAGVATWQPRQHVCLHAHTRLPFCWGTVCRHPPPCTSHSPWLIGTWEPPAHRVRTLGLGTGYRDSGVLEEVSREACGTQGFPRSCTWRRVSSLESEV
D(2) dopamine receptor, sequence (P61169 whole entry): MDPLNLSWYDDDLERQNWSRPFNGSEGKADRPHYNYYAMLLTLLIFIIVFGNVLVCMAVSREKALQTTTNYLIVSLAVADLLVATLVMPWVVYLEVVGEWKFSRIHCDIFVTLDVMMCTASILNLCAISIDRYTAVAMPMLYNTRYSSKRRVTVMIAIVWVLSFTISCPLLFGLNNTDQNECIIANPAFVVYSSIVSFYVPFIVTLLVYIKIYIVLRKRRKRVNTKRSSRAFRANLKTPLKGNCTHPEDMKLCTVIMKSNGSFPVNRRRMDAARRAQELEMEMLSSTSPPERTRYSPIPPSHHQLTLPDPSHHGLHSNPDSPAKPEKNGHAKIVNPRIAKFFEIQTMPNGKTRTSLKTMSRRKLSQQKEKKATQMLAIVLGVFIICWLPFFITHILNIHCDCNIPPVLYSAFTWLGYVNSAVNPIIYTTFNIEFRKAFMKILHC

For orientation: IC50 means the concentration needed to halve the response being measured. Low values mean inhibition by little substance, high ones a need for much substance. With `C(#Cc1ccccc1)CCN1CCC(Cc2ccccc2)CC1`, the IC50 is more than 100 µM in experiment [1] and 4.7 µM in experiment [2].
On to `CC(=O)Nc1ccc(C#CCCN2CCC(Cc3ccccc3)CC2)cc1`, for which the IC50 in experiment [3] is 260 nM; in experiment [4], 1.1 µM; in experiment [5] it was more than 100 µM; in experiment [6], 100 nM; in experiment [7], more than 100 µM.
`CS(=O)(=O)Nc1ccc(C#CCCCN2CCC(Cc3ccccc3)CC2)cc1`: the IC50 in experiment [3] was 280 nM; in experiment [4], 1.1 µM; in experiment [5] it was more than 100 µM; in experiment [6], 2300 nM; in experiment [7] it was more than 100 µM.
